Test system: HEK-293T
Experiment: Multiplex assay against HEK293T
Type: toxicity, cell-based
Details: human
In short: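 Phenotypes for tubulin, mitochondrial mass and membrane permeability are expressed as per cents of healthy-nucleus cells. Cells were stained live at seeding with Hoechst33342, BioTracker Green Microtubule Cytoskeleton Dye, MitoTracker Red and Annexin V Alexa Fluor 680, then imaged after compound addition on a CQ1 microscope at 37°C and 5% CO2. Machine-learning gating in CellPathfinder separated Hoechst high-intensity objects from normal cells, divided normal cells by nuclear state (healthy, pyknosed, fragmented) and divided pyknosed cells into mitotic or apoptotic.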

[1] = 12 h, 1 µM, compound concentration 1 uM, replicate 1
[2] = 12 h, 1 µM, compound concentration 1 uM, replicate 2
[3] = 12 h, 10 µM, compound concentration 10 uM, replicate 1
[4] = 12 h, 10 µM, compound concentration 10 uM, replicate 2
[5] = 24 h, 1 µM, compound concentration 1 uM, replicate 1
[6] = 24 h, 1 µM, compound concentration 1 uM, replicate 2
[7] = 24 h, 10 µM, compound concentration 10 uM, replicate 1
[8] = 24 h, 10 µM, compound concentration 10 uM, replicate 2
[9] = 48 h, 1 µM, compound concentration 1 uM, replicate 1
[10] = 48 h, 1 µM, compound concentration 1 uM, replicate 2
[11] = 48 h, 10 µM, compound concentration 10 uM, replicate 1
[12] = 48 h, 10 µM, compound concentration 10 uM, replicate 2

## Cc1ccc(F)cc1C(=O)Nc1ccc(C(=O)N2Cc3cccn3Cc3ccccc32)c(Cl)c1 [LIXIVAPTAN]
[1]
  Population Apoptotic (%): 36%
  Population Fragmented Nuclei (%): 5%
  Population Healthy Nuclei (%): 83%
  Population Hoechst High Intensity Objects (%): 7%
  Population Membrane Permeable-Phenotype (%): 0%
  Population Mitochondria Different-Phenotype (%): 45%
  Population Mitotic Cells (%): 63%
  Population Normal (%): 92%
  Population Pyknosed Nuclei (%): 10%
  Population Tubulin-Different-Phenotype (%): 38%
  Total Cell Count: 486
[2]
  Population Apoptotic (%): 40%
  Population Fragmented Nuclei (%): 6%
  Population Healthy Nuclei (%): 74%
  Population Hoechst High Intensity Objects (%): 5%
  Population Mitochondria Different-Phenotype (%): 57%
  Population Mitotic Cells (%): 60%
  Population Normal (%): 94%
  Population Pyknosed Nuclei (%): 19%
  Population Tubulin-Different-Phenotype (%): 32%
  Total Cell Count: 335
[3]
  Population Apoptotic (%): 46%
  Population Fragmented Nuclei (%): 6%
  Population Healthy Nuclei (%): 70%
  Population Hoechst High Intensity Objects (%): 10%
  Population Membrane Permeable-Phenotype (%): 0%
  Population Mitochondria Different-Phenotype (%): 75%
  Population Mitotic Cells (%): 53%
  Population Normal (%): 89%
  Population Pyknosed Nuclei (%): 22%
  Population Tubulin-Different-Phenotype (%): 78%
  Total Cell Count: 339
[4]
  Population Apoptotic (%): 50%
  Population Healthy Nuclei (%): 67%
  Population Hoechst High Intensity Objects (%): 6%
  Population Membrane Permeable-Phenotype (%): 1%
  Population Mitochondria Different-Phenotype (%): 81%
  Population Mitotic Cells (%): 50%
  Population Normal (%): 93%
  Population Pyknosed Nuclei (%): 25%
  Population Tubulin-Different-Phenotype (%): 67%
  Total Cell Count: 357
[5]
  Population Apoptotic (%): 30%
  Population Fragmented Nuclei (%): 9%
  Population Healthy Nuclei (%): 77%
  Population Hoechst High Intensity Objects (%): 5%
  Population Membrane Permeable-Phenotype (%): 0%
  Population Mitochondria Different-Phenotype (%): 30%
  Population Mitotic Cells (%): 69%
  Population Normal (%): 94%
  Population Pyknosed Nuclei (%): 13%
  Population Tubulin-Different-Phenotype (%): 24%
  Total Cell Count: 595
[6]
  Population Apoptotic (%): 36%
  Population Fragmented Nuclei (%): 10%
  Population Healthy Nuclei (%): 76%
  Population Hoechst High Intensity Objects (%): 7%
  Population Mitochondria Different-Phenotype (%): 42%
  Population Mitotic Cells (%): 63%
  Population Normal (%): 92%
  Population Tubulin-Different-Phenotype (%): 22%
  Total Cell Count: 423
[7]
  Population Apoptotic (%): 37%
  Population Fragmented Nuclei (%): 5%
  Population Healthy Nuclei (%): 69%
  Population Hoechst High Intensity Objects (%): 7%
  Population Membrane Permeable-Phenotype (%): 0%
  Population Mitochondria Different-Phenotype (%): 74%
  Population Mitotic Cells (%): 62%
  Population Normal (%): 92%
  Population Pyknosed Nuclei (%): 24%
  Population Tubulin-Different-Phenotype (%): 71%
  Total Cell Count: 392
[8]
  Population Apoptotic (%): 58%
  Population Fragmented Nuclei (%): 8%
  Population Healthy Nuclei (%): 72%
  Population Hoechst High Intensity Objects (%): 6%
  Population Mitochondria Different-Phenotype (%): 78%
  Population Mitotic Cells (%): 41%
  Population Normal (%): 93%
  Population Pyknosed Nuclei (%): 19%
  Population Tubulin-Different-Phenotype (%): 69%
  Total Cell Count: 401
[9]
  Population Apoptotic (%): 22%
  Population Fragmented Nuclei (%): 12%
  Population Healthy Nuclei (%): 80%
  Population Hoechst High Intensity Objects (%): 2%
  Population Membrane Permeable-Phenotype (%): 0%
  Population Mitochondria Different-Phenotype (%): 19%
  Population Mitotic Cells (%): 77%
  Population Normal (%): 97%
  Population Pyknosed Nuclei (%): 6%
  Population Tubulin-Different-Phenotype (%): 17%
  Total Cell Count: 995
[10]
  Population Apoptotic (%): 17%
  Population Hoechst High Intensity Objects (%): 4%
  Population Mitochondria Different-Phenotype (%): 24%
  Population Mitotic Cells (%): 82%
  Population Normal (%): 95%
  Population Pyknosed Nuclei (%): 7%
  Population Tubulin-Different-Phenotype (%): 21%
  Total Cell Count: 643
[11]
  Population Apoptotic (%): 43%
  Population Fragmented Nuclei (%): 9%
  Population Healthy Nuclei (%): 74%
  Population Hoechst High Intensity Objects (%): 7%
  Population Membrane Permeable-Phenotype (%): 0%
  Population Mitochondria Different-Phenotype (%): 72%
  Population Mitotic Cells (%): 56%
  Population Normal (%): 92%
  Population Pyknosed Nuclei (%): 16%
  Population Tubulin-Different-Phenotype (%): 69%
  Total Cell Count: 489
[12]
  Population Apoptotic (%): 46%
  Population Fragmented Nuclei (%): 11%
  Population Hoechst High Intensity Objects (%): 8%
  Population Mitochondria Different-Phenotype (%): 71%
  Population Mitotic Cells (%): 53%
  Population Normal (%): 91%
  Population Pyknosed Nuclei (%): 14%
  Population Tubulin-Different-Phenotype (%): 59%
  Total Cell Count: 437
